Our source for the growth, % of control and EC values is ChEMBL document CHEMBL3102739, “Synthesis and antiproliferative activity of conformationally restricted 1,2,3-triazole analogues of combretastatins in the sea urchin embryo model and against human cancer cell lines” (Bioorg Med Chem, 2014).

Some results are limits rather than exact numbers.

The nature of experiment [1]: Growth inhibition of human NCI60 cells at 10 uM after 48 hrs by SRB assay. The experiment is classed as functional. The settings on record: NCI60, 48 h, values are per cent of control.
For experiment [2], the system named is Paracentrotus lividus. In words: Antimitotic activity against sea urchin embryo free-swimming blastula model assessed as embryo spinning compound treated at 8 to 10 hrs post-fertilization measured after 0.25 to 20 hrs. The experiment is classed as functional, Blastula stage.
Experiment [3] concerns Paracentrotus lividus. In words: Antimitotic activity against sea urchin embryo model assessed as cleavage arrest of fertilized egg compound treated at 8 to 20 mins post-fertilization and 45 to 55 mins prior to first mitotic cycle completion measured 2.5 to 5.5 hrs post-fertilization. The experiment is classed as functional. The gist of the method: (§1)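 Fertilized eggs are exposed 8–20 min after fertilization to 2-fold decreasing concentrations. Stocks are 10 mM in DMSO, then diluted 10-fold in 95% EtOH; final DMSO is at most 0.05% and EtOH at most 1%. Embryos are kept as a monolayer, up to 2000 embryos/mL, in filtered seawater at room temperature. The value is the threshold concentration giving cleavage alteration, embryo death before hatching or full mitotic arrest. Duplicates were run.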

The subject of experiment [4] is Paracentrotus lividus. In words: Antimitotic activity against sea urchin embryo model assessed as cleavage alteration of fertilized egg compound treated at 8 to 20 mins post-fertilization and 45 to 55 mins prior to first mitotic cycle completion measured 2.5 to 5.5 hrs post-fertilization. The experiment is classed as functional. An outline of the steps: as §1

`COc1ccc(-c2c(C(N)=O)nnn2-c2cc(OC)c(OC)c(OC)c2)cc1` came in with a growth, % of control at 10 µM in experiment [1] of 101%. Also, the EC in the experiment on Paracentrotus lividus [2], in the experiment with Paracentrotus lividus [3] and in the experiment with Paracentrotus lividus [4] was more than 4 µM each time.

In the case of `COc1ccc(-c2cnnn2-c2cc(OC)c3c(c2OC)OCO3)cc1`, the results for the EC in the experiment with Paracentrotus lividus [2], in the experiment on Paracentrotus lividus [3] and in the experiment with Paracentrotus lividus [4] were more than 4 µM, more than 4 µM and 1 µM, respectively.

Regarding `COC(=O)c1nnn(-c2cc(OC)c(OC)c(OC)c2)c1-c1ccc(OC)cc1`, the EC in the experiment with Paracentrotus lividus [2], with Paracentrotus lividus [3] and in the experiment on Paracentrotus lividus [4] was more than 4 µM in each case.

As for `COc1ccc(-c2c(C#N)nnn2-c2cc(OC)c(OC)c(OC)c2)cc1`, the EC in the experiment with Paracentrotus lividus [2], in the experiment with Paracentrotus lividus [3] and in the experiment on Paracentrotus lividus [4] was more than 4 µM in each case.

For the compound `CCOC(=O)c1nnn(-c2cccc(Cl)c2)c1-c1ccccc1`, the EC with Paracentrotus lividus [2], in the experiment on Paracentrotus lividus [3] and in the experiment with Paracentrotus lividus [4] was more than 4 µM in each case.

Turning to `COc1ccc(-c2c(C(=O)O)nnn2-c2cc(OC)c(OC)c(OC)c2)cc1`, in experiment [1], the growth, % of control at 10 µM was 99.4%. The EC in the experiment with Paracentrotus lividus [2], in the experiment on Paracentrotus lividus [3] and with Paracentrotus lividus [4] was more than 4 µM in each case.

For the compound `COc1cc(-c2c(C#N)nnn2-c2cc(OC)c(OC)c(OC)c2)cc(OC)c1OC`, the growth, % of control at 10 µM in experiment [1] amounted to 98.8%. Moreover, the EC in the experiment on Paracentrotus lividus [2], in the experiment on Paracentrotus lividus [3] and in the experiment on Paracentrotus lividus [4] was more than 4 µM in each case.

The compound `COc1ccc(-n2nnc(C(=O)O)c2-c2cc(OC)c(OC)c(OC)c2)cc1` displayed a growth, % of control at 10 µM in experiment [1] of 104%. The EC with Paracentrotus lividus [2], with Paracentrotus lividus [3] and in the experiment with Paracentrotus lividus [4] was more than 4 µM in each case.

In the case of `COc1ccc(-n2nnc(C#N)c2-c2cccc(OC)c2)cc1`, the results for the EC in the experiment with Paracentrotus lividus [2], in the experiment with Paracentrotus lividus [3] and in the experiment on Paracentrotus lividus [4] were 5 µM, 1 µM and 0.2 µM, respectively.

Consider `COc1cc(-c2c(C#N)nnn2-c2cccc(Cl)c2)cc(OC)c1OC`, for which the growth, % of control at 10 µM in experiment [1] was found to be 92.6%. Also, the EC with Paracentrotus lividus [2] was more than 5 µM; in the experiment with Paracentrotus lividus [3], 2 µM; in the experiment on Paracentrotus lividus [4] it was 0.5 µM.

For `Nc1nnn(-c2cccc(Cl)c2)c1-c1ccccc1`, the EC in the experiment with Paracentrotus lividus [2], in the experiment with Paracentrotus lividus [3] and in the experiment with Paracentrotus lividus [4] was more than 4 µM in each case.

On to `COc1ccc(-c2c(N)nnn2-c2cc(OC)c(OC)c(OC)c2)cc1`, for which the EC in the experiment on Paracentrotus lividus [2] was more than 5 µM; in the experiment on Paracentrotus lividus [3], more than 4 µM; in the experiment with Paracentrotus lividus [4] it was 0.1 µM.

With `Clc1cccc(-n2nncc2-c2ccccc2)c1`, the EC in the experiment on Paracentrotus lividus [2], with Paracentrotus lividus [3] and in the experiment on Paracentrotus lividus [4] was more than 4 µM in each case.

For the compound `COc1ccc(-n2nnc(C#N)c2-c2cc(OC)c(OC)c(OC)c2)cc1`, the EC in the experiment on Paracentrotus lividus [2] was more than 4 µM; in the experiment with Paracentrotus lividus [3], more than 4 µM; with Paracentrotus lividus [4], 1 µM.

On to `COc1ccc(/C=C\c2cc(OC)c3c(c2)OCO3)cc1O` [Combretastatin A-2], for which the EC was found to be 0.05 µM with Paracentrotus lividus [2], 0.01 µM with Paracentrotus lividus [3] and 0.002 µM in the experiment on Paracentrotus lividus [4].

`O=C(O)c1nnn(-c2cccc(Cl)c2)c1-c1ccccc1`: the EC with Paracentrotus lividus [2], in the experiment with Paracentrotus lividus [3] and in the experiment with Paracentrotus lividus [4] was more than 4 µM in each case.

As for `COc1ccc(-c2c(C#N)nnn2-c2ccc(OC)cc2)cc1`, the growth, % of control at 10 µM in experiment [1] amounted to 96.7%. Further, the EC was more than 4 µM in the experiment on Paracentrotus lividus [2], more than 4 µM with Paracentrotus lividus [3] and 4 µM in the experiment with Paracentrotus lividus [4].

As to `COc1ccc(-n2nnc(N)c2-c2cc(OC)c(OC)c(OC)c2)cc1`, in experiment [1], the growth, % of control at 10 µM was determined as 90.1%. The EC in the experiment on Paracentrotus lividus [2] is more than 4 µM; in the experiment on Paracentrotus lividus [3], more than 4 µM; in the experiment with Paracentrotus lividus [4] it was 4 µM.

In turn, `COc1cccc(-c2c(C#N)nnn2-c2cccc(Cl)c2)c1` had a growth, % of control at 10 µM in experiment [1] of 92%. Further, the EC with Paracentrotus lividus [2], in the experiment with Paracentrotus lividus [3] and in the experiment on Paracentrotus lividus [4] was more than 4 µM each time.

As to `COc1cc(-c2c(C(N)=O)nnn2-c2cc(OC)c(OC)c(OC)c2)cc(OC)c1OC`, the growth, % of control at 10 µM in experiment [1] came out at 102%. Moreover, the EC in the experiment on Paracentrotus lividus [2], in the experiment with Paracentrotus lividus [3] and with Paracentrotus lividus [4] was more than 4 µM throughout.
